# Experimental data taken from ChEMBL document CHEMBL4431313, “Inhibition of Plasmodium falciparum Hsp90 Contributes to the Antimalarial Activities of Aminoalcohol-carbazoles” (J Med Chem, 2016).
# Activity calls are given as the source filed them. The calls are words filed in the database; no cut-off is given here.
# Assays:
# [1] = system: Plasmodium falciparum; assay: Antimalarial activity against Plasmodium falciparum NF54 infected in human erythrocytes assessed as [3H]-hypoxanthine incorporation by scintillation counting analysis; type: functional, organism-based
# Summary of the method: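 NF54 parasites grown in human erythrocytes in RPMI 1640 with 0.5% ALBUMAX II, 25 mM Hepes, 25 mM NaHCO3 (pH 7.3), 0.36 mM hypoxanthine and 100 μg/mL neomycin, at 37 °C under 3% O2/4% CO2/93% N2, humidified. IC50 derived in vitro from [3H]hypoxanthine incorporation. Compounds held as 10 mM DMSO stocks at -20 °C.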
# [2] = system: L6; assay: Cytotoxicity against rat L6 cells after 72 hrs by alamar blue assay; type: cell-based; conditions: L6, 72 h
# [3] = target: T1, HSP90 (Plasmodium falciparum 3D7) (UniProt Q8IL32); assay: Binding affinity to recombinant Plasmodium falciparum Hsp90 expressed in Escherichia coli BL21(DE3) pLysS assessed as thermophoresis shift at 50 uM by microscale thermophoresis assay
# T1 sequence (whole entry): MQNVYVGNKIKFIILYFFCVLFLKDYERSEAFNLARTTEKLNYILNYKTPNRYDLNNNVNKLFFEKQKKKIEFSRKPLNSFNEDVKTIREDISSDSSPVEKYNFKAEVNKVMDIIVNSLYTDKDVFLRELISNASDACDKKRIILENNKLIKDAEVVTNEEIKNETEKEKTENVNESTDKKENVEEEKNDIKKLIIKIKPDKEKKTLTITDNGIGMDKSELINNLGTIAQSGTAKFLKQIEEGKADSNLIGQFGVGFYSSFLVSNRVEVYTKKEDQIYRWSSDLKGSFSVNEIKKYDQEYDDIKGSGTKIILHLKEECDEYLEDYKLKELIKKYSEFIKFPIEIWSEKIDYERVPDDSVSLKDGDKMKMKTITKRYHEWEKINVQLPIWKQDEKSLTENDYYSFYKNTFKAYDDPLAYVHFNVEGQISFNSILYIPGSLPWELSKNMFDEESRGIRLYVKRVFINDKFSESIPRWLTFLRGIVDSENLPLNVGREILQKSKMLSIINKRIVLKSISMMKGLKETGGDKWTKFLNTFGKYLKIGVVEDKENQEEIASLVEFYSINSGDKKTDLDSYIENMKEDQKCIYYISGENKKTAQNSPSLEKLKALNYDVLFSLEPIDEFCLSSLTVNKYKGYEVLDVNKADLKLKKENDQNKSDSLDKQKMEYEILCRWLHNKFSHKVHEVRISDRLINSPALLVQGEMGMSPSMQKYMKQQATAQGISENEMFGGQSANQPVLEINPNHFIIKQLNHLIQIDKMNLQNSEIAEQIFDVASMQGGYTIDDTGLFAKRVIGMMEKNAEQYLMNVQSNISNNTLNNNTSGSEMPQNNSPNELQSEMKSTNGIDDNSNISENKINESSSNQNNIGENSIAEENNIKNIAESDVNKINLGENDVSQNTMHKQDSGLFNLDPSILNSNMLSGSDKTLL
# Summary of the method: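 Microscale thermophoresis with fluorescently labeled PfHsp90: ligand-induced change in the protein's movement along a temperature gradient. Each compound tested at a fixed 50 μM. Compounds were held as 10 mM stocks in 100% DMSO at -20 °C.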
# [4] = target: Heat shock protein 90 (Plasmodium falciparum, UniProt Q8IC05); assay: Binding affinity to recombinant Plasmodium falciparum Hsp90 expressed in Escherichia coli BL21(DE3) pLysS by microscale thermophoresis assay
# [5] = system: Plasmodium falciparum; assay: Antimalarial activity against Plasmodium falciparum K1 infected in human erythrocytes after 72 hrs by DAPI staining-based confocal imaging system; type: functional, organism-based; conditions: K1, 72 h
# [6] = system: Plasmodium falciparum; assay: Antimalarial activity against Plasmodium falciparum 3D7 infected in human erythrocytes after 72 hrs by DAPI staining-based confocal imaging system; type: functional, organism-based; conditions: 3D7, 72 h
# [7] = (§1) Binding affinity to recombinant Plasmodium falciparum Hsp90 ISG-LGA mutant expressed in Escherichia coli BL21(DE3) pLysS by microscale thermophoresis assay
# [8] = target: Heat shock protein HSP 90-beta (Homo sapiens) (UniProt P08238); assay: Binding affinity to recombinant human Hsp90 beta expressed in Escherichia coli BL21(DE3) pLysS by microscale thermophoresis assay
# [9] = system: Plasmodium falciparum; assay: as §1
# Chain of Heat shock protein 90 (Q8IC05 1-745): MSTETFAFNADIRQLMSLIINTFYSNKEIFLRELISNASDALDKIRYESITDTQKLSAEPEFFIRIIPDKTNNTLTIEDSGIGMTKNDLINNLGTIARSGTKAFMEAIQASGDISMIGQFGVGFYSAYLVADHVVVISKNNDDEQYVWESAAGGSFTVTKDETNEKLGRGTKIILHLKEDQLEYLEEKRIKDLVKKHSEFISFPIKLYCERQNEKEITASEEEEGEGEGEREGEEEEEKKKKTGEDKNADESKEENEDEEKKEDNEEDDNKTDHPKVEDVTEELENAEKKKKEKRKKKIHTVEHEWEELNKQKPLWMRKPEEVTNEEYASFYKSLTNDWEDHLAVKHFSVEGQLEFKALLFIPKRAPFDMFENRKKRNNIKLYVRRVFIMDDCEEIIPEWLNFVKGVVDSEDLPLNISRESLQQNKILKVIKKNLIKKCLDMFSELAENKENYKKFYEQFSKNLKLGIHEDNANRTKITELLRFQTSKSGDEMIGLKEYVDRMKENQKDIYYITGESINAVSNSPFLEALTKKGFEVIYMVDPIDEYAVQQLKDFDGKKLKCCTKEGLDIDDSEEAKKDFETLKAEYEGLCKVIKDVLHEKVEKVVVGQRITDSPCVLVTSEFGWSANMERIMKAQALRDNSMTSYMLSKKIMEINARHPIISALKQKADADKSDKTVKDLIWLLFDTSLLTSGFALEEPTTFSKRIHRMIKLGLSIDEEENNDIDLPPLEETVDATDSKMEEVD
# Chain of Heat shock protein HSP 90-beta (Homo sapiens) (P08238 whole entry): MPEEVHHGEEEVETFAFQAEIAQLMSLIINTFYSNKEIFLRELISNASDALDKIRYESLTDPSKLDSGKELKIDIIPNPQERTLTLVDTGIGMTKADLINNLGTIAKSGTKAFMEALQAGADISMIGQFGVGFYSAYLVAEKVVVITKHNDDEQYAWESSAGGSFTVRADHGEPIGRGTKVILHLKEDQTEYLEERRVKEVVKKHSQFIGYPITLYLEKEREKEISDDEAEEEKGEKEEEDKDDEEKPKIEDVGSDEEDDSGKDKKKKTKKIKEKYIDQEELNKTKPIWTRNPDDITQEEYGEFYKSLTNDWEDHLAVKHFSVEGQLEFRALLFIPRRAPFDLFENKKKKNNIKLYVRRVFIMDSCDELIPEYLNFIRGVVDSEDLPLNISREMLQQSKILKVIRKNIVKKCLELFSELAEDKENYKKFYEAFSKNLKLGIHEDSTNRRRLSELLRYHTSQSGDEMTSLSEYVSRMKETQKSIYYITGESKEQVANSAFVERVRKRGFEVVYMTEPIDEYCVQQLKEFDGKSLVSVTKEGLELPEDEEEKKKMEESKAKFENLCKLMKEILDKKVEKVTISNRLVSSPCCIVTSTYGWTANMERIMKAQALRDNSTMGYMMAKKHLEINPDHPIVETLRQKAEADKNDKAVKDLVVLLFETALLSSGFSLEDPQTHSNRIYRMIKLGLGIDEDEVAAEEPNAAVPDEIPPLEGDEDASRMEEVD
IC50 [1] [µM],Activity [3] [U],IC50 [5] [µM],IC50 [6] [µM],SMILES,IC50 [2] [µM],Kd [4] [µM],Kd [7] [µM],Activity [8],Activity [9]
1.56,3.85,,,CCC(C)NCC(O)Cn1c2ccc(Cl)cc2c2cc(Cl)ccc21 (centres undefined),0.975,,,,
0.095,6.64,,,OC(CN1CCN(Cc2ccccc2)CC1)Cn1c2ccc(Br)cc2c2cc(Br)ccc21 (centres undefined),3.67,,,,
1.23,8.19,,,OC(CN1CCOCC1)Cn1c2ccc(Cl)cc2c2cc(Cl)ccc21 (centres undefined),9.72,,,,
0.07 to 0.082,8.38,0.48 to 1.8,0.48 to 1.8,CC(C)NCC(O)Cn1c2ccc(Cl)cc2c2cc(Cl)ccc21 (centres undefined),2.61,,,,
2.08,6.87,,,OC(CN1CCOCC1)Cn1c2ccc(Br)cc2c2cc(Br)ccc21 (centres undefined),11.6,,,,
0.086,5.88,,,OC(CNC1CCCCC1)Cn1c2ccc(Cl)cc2c2cc(Cl)ccc21 (centres undefined),3.34,,,,
2.34,6.95,,,O=C(c1ccccc1)N1CCN(CC(O)Cn2c3ccc(Br)cc3c3cc(Br)ccc32)CC1 (centres undefined),10.2,,,,

# Second part, the compound before the results:
SMILES,IC50 [1] [µM],Activity [3] [U],IC50 [5] [µM],IC50 [6] [µM],IC50 [2] [µM],Kd [4] [µM],Kd [7] [µM],Activity [8],Activity [9]
OC(CN1CCCCCC1)Cn1c2ccccc2c2ccccc21 (centres undefined),7.79,1.11,,,6.85,,,,
OC(CN1CCN(Cc2ccccc2)CC1)Cn1c2ccccc2c2ccccc21 (centres undefined),0.994,6.68,,,10.8,,,,
OC(CNC1CCCCC1)Cn1c2ccccc2c2ccccc21 (centres undefined),0.162,1.49,,,3.67,,,,
O=C(c1ccccc1)N1CCN(CC(O)Cn2c3ccc(Cl)cc3c3cc(Cl)ccc32)CC1 (centres undefined),1.13,6.71,,,9.72,25.6,,,
CC(C)(CO)NCC(O)Cn1c2ccccc2c2ccccc21 (centres undefined),10.1,0.49,,,6.22,,,,
CCC(CC)NCC(O)Cn1c2ccccc2c2ccccc21 (centres undefined),12.7,0.24,,,7.38,,,,
COC1=C2C[C@@H](C)C[C@H](OC)[C@H](O)[C@@H](C)/C=C(\C)[C@H](OC(N)=O)[C@@H](OC)/C=C\C=C(/C)C(=O)NC(=CC1=O)C2=O [GELDANAMYCIN],,,,,,,0.51,,
OC(CN1CCN(Cc2ccccc2)CC1)Cn1c2ccc(Cl)cc2c2cc(Cl)ccc21 (centres undefined),0.082,6.41,,,3.6,28.1,,inactive,inactive
CC(C)(C)NCC(O)Cn1c2ccccc2c2ccccc21 (centres undefined),2.08,0.725,,,7.21,,,,
CC(C)NCC(O)Cn1c2ccccc2c2ccccc21 (centres undefined),1.44,2.71,,,26.5,,,,
CC1CCCC(C)N1CC(O)Cn1c2ccccc2c2ccccc21 (centres undefined),4.97,0.6,,,37.7,,,,
CN(C)CC(O)Cn1c2ccc(Br)cc2c2cc(Br)ccc21 (centres undefined),1.67,0.41,,,3.66,,,,
O=C(c1ccccc1)N1CCN(CC(O)Cn2c3ccccc3c3ccccc32)CC1 (centres undefined),14.9,3.33,,,25.2,,,,
